Consider 2 molecules from ChEMBL document CHEMBL1255368, “Posaconazole against Candida glabrata isolates with various susceptibilities to fluconazole” (2008).

Broadly, the MIC is the smallest concentration in the dilution series that meets the test's criterion for growth inhibition.

Experiment [1] deals with Nakaseomyces glabratus. The experiment in a line: Fungistatic activity against Candida glabrata isolate 4198 assessed as 99.9% reduction of initial fungal load at 0.5 times MIC after 48 hrs using colony count method by time-kill method. It is filed as functional, organism-based. A digest of the protocol: (§1)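 0.5 McFarland suspension from a 48-h plate, diluted 1:10 into MOPS-buffered RPMI 1640 with drug at 0.5× or 8× MIC. Shaken at 35°C; sampled at 0, 2, 4, 8 and 24 h, serially diluted and plated in triplicate on Sabouraud agar for 48 h at 35°C. Detection limit 20 CFU/ml; fungicidal = 99.9% fall from initial inoculum. Each isolate tested at least twice.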

In experiment [2] the test system is Nakaseomyces glabratus. Briefly: Fungistatic activity against Candida glabrata isolate 4205 assessed as 99.9% reduction of initial fungal load at 0.5 times MIC after 48 hrs using colony count method by time-kill method. It is filed as functional, organism-based. The procedure, abridged:
as §1

The subject of experiment [3] is Nakaseomyces glabratus. The experiment in a line: Fungistatic activity against Candida glabrata isolate 4293 assessed as 99.9% reduction of initial fungal load at 0.5 times MIC after 48 hrs using colony count method by time-kill method. It is filed as functional, organism-based. A digest of the protocol:
as §1

Experiment [4] has as its system Candida parapsilosis. Briefly: Fungistatic activity against Candida parapsilosis ATCC 22019 assessed as 99.9% reduction of int initial fungal load at 0.5 times MIC after 48 hrs using colony count method by time-kill method. Type of experiment: functional, organism-based.
Experiment [5] concerns Nakaseomyces glabratus. The experiment in a line: Fungistatic activity against Candida glabrata 4370 assessed as 99.9% reduction of int initial fungal load at 0.5 times MIC after 48 hrs using colony count method by time-kill method. It is filed as functional, organism-based. A digest of the protocol: as §1
Experiment [6] has as its system Candida parapsilosis. Briefly: Antifungal activity against Candida parapsilosis ATCC 22019 after 48 hrs by microdilution method. Type of experiment: functional. To be noted: Lodderomyces parapsilosis, ATCC 22019, 48 h. The procedure, abridged: (§2)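 CLSI M27-A2 broth microdilution. Final ranges: POS, CAS, AMB 0.0078–8.0 μg/ml; FLC 0.125–64 μg/ml. Incubated at 35°C, read at 24 and 48 h by OD490. MIC for POS, FLC, CAS: first concentration giving 50% lower turbidity than control; for AMB: 90% lower. Run in quintuplicate; C. parapsilosis ATCC 22019 as quality control.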
In general terms: In broth dilution the organism is exposed to a series of concentrations in liquid medium.

For experiment [7], the system named is Nakaseomyces glabratus. The experiment in a line: Antifungal activity against Candida glabrata isolate 4198 after 48 hrs by microdilution method. It is filed as functional. The conditions noted are these: isolate 4198, 48 h. A digest of the protocol: as §2
For experiment [8], the system named is Nakaseomyces glabratus. Briefly: Antifungal activity against Candida glabrata isolate 4205 after 48 hrs by microdilution method. Type of experiment: functional. A digest of the protocol:
as §2

For experiment [9], the system named is Nakaseomyces glabratus. Briefly: Antifungal activity against Candida glabrata isolate 4293 after 48 hrs by microdilution method. It is filed as functional. The procedure, abridged: as §2
Experiment [10] relates to Nakaseomyces glabratus. The experiment in a line: Antifungal activity against Candida glabrata isolate 4370 after 48 hrs by microdilution method. It is filed as functional. The procedure, abridged: as §2
Experiment [11] has as its system Nakaseomyces glabratus. The experiment in a line: Fungicidal activity against Candida glabrata isolate 4198 assessed as 99.9% reduction of initial fungal load at 8 times MIC after 48 hrs using colony count method by time-kill method. Type of experiment: functional, organism-based. The conditions noted are these: in the assay text read “after 24 hrs” for “after 48 hrs”. A digest of the protocol:
(§3)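 Time-kill assay. The inoculum was set to 0.5 McFarland in water and diluted 1:10 into MOPS-buffered RPMI 1640 with drug at 0.5× or 8× MIC, then shaken at 35°C. Samples were taken at 0, 2, 4, 8 and 24 h, serially diluted and plated in triplicate on Sabouraud agar, with 48 h at 35°C. Detection limit was 20 CFU/ml. Fungicidal was defined as a 99.9% drop from the initial inoculum. Each isolate was tested at least twice.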

Experiment [12] has as its system Nakaseomyces glabratus. The experiment in a line: Fungicidal activity against Candida glabrata isolate 4205 assessed as 99.9% reduction of initial fungal load at 8 times MIC […] using colony count method by time-kill method. Type of experiment: functional, organism-based. The procedure, abridged: as §3
For experiment [13], the system named is Nakaseomyces glabratus. The experiment in a line: Fungicidal activity against Candida glabrata isolate 4293 assessed as 99.9% reduction of initial fungal load at 8 times MIC […] using colony count method by time-kill method. It is filed as functional, organism-based.
The test system of experiment [14] is Candida parapsilosis. Briefly: Fungistatic activity against Candida parapsilosis ATCC 22019 assessed as 99.9% reduction of int initial fungal load at 8 times MIC after 48 hrs using colony count method by time-kill method. It is filed as functional, organism-based.
In experiment [15] the test system is Nakaseomyces glabratus. Briefly: Fungistatic activity against Candida glabrata 4370 assessed as 99.9% reduction of int initial fungal load at 8 times MIC after 48 hrs using colony count method by time-kill method. Type of experiment: functional, organism-based. A digest of the protocol:
as §1

Experiment [16] deals with Nakaseomyces glabratus. The experiment in a line: Antifungal activity against 2.44 x 10^8 CFU fluconazole-susceptible Candida glabrata isolate 4293 infected neutropenic CD1 mouse disseminated candidiasis model assessed as reduction in kidney tissue fungal burden at 1 mg/kg/day, ip administered 24 hrs post infection measured 7 days post infection by colony count method. Type of experiment: functional, organism-based. The procedure, abridged:
(§4)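 Neutropenia induced in male CD1 mice (25 g) with cyclophosphamide 200 mg/kg i.p. on days −4, +1 and +4. Mice were infected i.v. via the tail vein (0.2 ml). Drug was given i.p. at […], starting 24 h post-challenge, for 6 consecutive days. Kidney pairs were homogenized on day 7 and plated on Sabouraud dextrose agar for CFU counts. Groups had 7–8 mice.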

Experiment [17] relates to Nakaseomyces glabratus. The experiment in a line: Antifungal activity against 1.04 x 10^8 CFU fluconazole-susceptible Candida glabrata isolate 4293 infected neutropenic CD1 mouse disseminated candidiasis model assessed as reduction in kidney tissue fungal burden at 1 mg/kg/day, ip administered 24 hrs post infection measured 7 days post infection by colony count method. It is filed as functional, organism-based. The procedure, abridged:
as §4

The subject of experiment [18] is Candida parapsilosis. Briefly: Antifungal activity against Candida parapsilosis ATCC 22019 after 24 hrs by microdilution method. To be noted: Lodderomyces parapsilosis, ATCC 22019, 24 h. It is filed as functional. A digest of the protocol: (§5)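 CLSI M27-A2 broth microdilution. Final drug ranges were 0.0078–8.0 μg/ml for POS, CAS and AMB, and 0.125–64 μg/ml for FLC. Plates were incubated at 35°C and read by OD490 at 24 h. The MIC was the first concentration giving 50% turbidity reduction versus control (POS, FLC, CAS) or 90% (AMB). Run in quintuplicate.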

Experiment [19] has as its system Nakaseomyces glabratus. The experiment in a line: Antifungal activity against Candida glabrata isolate 4198 after 24 hrs by microdilution method. Type of experiment: functional. To be noted: isolate 4198, 24 h. The procedure, abridged:
as §2

Experiment [20] relates to Nakaseomyces glabratus. The experiment in a line: Antifungal activity against Candida glabrata isolate 4205 after 24 hrs by microdilution method. Type of experiment: functional. A digest of the protocol: as §2
The subject of experiment [21] is Nakaseomyces glabratus. The experiment in a line: Antifungal activity against Candida glabrata isolate 4293 after 24 hrs by microdilution method. Type of experiment: functional. The procedure, abridged:
as §5

In experiment [22] the test system is Nakaseomyces glabratus. The experiment in a line: Antifungal activity against Candida glabrata isolate 4370 after 24 hrs by microdilution method. Type of experiment: functional. The procedure, abridged:
as §2

In brackets after ≈: the same amount, converted by molar mass. Activity calls are given as the source filed them.

In the case of `C[C@@H]1[C@H](O)[C@@H](C)/C=C/C=C/C=C/C=C/C=C/C=C/C=C/[C@H](O[C@@H]2O[C@H](C)[C@@H](O)[C@H](N)[C@@H]2O)C[C@@H]2O[C@](O)(C[C@@H](O)C[C@@H](O)[C@H](O)CC[C@@H](O)C[C@@H](O)CC(=O)O[C@H]1C)C[C@H](O)[C@H]2C(=O)O` [AMPHOTERICIN B], the result in the experiment with Nakaseomyces glabratus [1], in the experiment on Nakaseomyces glabratus [2], in the experiment with Nakaseomyces glabratus [3], in the experiment on Candida parapsilosis [4], in the experiment with Nakaseomyces glabratus [5] and with Nakaseomyces glabratus [11] was Active. Besides, the outcome in the experiment with Nakaseomyces glabratus [12], with Nakaseomyces glabratus [13], in the experiment on Candida parapsilosis [14], in the experiment with Nakaseomyces glabratus [15], in the experiment on Nakaseomyces glabratus [16] and in the experiment with Nakaseomyces glabratus [17] was Active. The minimal inhibitory concentration (MIC) in the experiment on Candida parapsilosis [6] came out at 1 µg/mL (≈ 1.08 µM); against Nakaseomyces glabratus [7], 0.5 µg/mL (≈ 0.541 µM); against Nakaseomyces glabratus [8], 0.5 µg/mL (≈ 0.541 µM); in the experiment with Nakaseomyces glabratus [9], 0.5 µg/mL (≈ 0.541 µM); in the experiment on Nakaseomyces glabratus [10] it was 1 µg/mL (≈ 1.08 µM).

For the molecule `CC[C@H](C)C[C@H](C)CCCCCCCCC(=O)N[C@H]1C[C@@H](O)[C@@H](NCCN)NC(=O)[C@@H]2[C@@H](O)CCN2C(=O)[C@H]([C@H](O)CCN)NC(=O)[C@H]([C@H](O)[C@@H](O)c2ccc(O)cc2)NC(=O)[C@@H]2C[C@@H](O)CN2C(=O)[C@H]([C@@H](C)O)NC1=O` [CASPOFUNGIN], the result in the experiment on Nakaseomyces glabratus [1], in the experiment on Nakaseomyces glabratus [2], with Nakaseomyces glabratus [3], in the experiment with Candida parapsilosis [4], with Nakaseomyces glabratus [5] and with Nakaseomyces glabratus [16] was Active. In addition, the result with Nakaseomyces glabratus [17] was Active. The MIC with Candida parapsilosis [18] was 0.25 µg/mL (≈ 0.229 µM); against Nakaseomyces glabratus [19] it was 0.25 µg/mL (≈ 0.229 µM); against Nakaseomyces glabratus [20] it was 0.25 µg/mL (≈ 0.229 µM); in the experiment on Nakaseomyces glabratus [21], not above 0.03 µg/mL; in the experiment on Nakaseomyces glabratus [22] it was 0.125 µg/mL (≈ 0.114 µM). Moreover, the result with Nakaseomyces glabratus [11], with Nakaseomyces glabratus [12] and with Nakaseomyces glabratus [13] was inactive.
